Sampled rows, rich in hits. Any-hit rate of the full collection: about 1.8%.
CHRM5 antagonist – CHRM5 antagonism in calcium assay | 360,000 tested, 0.59% active | P08912 | CHO-hM5 cells, Fluo-8 calcium fluorescence, ACh EC80 | inhibition, % at 3 µM;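 active means inhibition above a per-plate cutoff, the mean of that plate's test compounds plus 3 SD, cut at about 27% in these data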
Target sequence (P08912 whole entry, looked up): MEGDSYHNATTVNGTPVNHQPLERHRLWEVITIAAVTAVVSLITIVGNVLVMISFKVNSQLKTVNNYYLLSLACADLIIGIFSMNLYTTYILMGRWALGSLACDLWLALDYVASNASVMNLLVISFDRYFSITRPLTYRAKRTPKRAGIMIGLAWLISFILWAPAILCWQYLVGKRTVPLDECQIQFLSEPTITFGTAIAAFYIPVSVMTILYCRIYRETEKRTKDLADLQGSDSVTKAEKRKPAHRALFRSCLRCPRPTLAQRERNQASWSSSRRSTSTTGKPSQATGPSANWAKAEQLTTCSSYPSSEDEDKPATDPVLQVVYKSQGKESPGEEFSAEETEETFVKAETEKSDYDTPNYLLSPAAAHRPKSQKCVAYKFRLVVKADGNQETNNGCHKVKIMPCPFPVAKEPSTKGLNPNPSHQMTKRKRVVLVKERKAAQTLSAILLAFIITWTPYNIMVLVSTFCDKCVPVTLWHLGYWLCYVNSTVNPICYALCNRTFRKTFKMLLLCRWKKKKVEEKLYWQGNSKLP
M5 PAM – positive allosteric modulators of human muscarinic M5 receptor | P08912 | CHO-K1 hM5, Fluo-8 calcium, ACh EC20 PAM; 0% = ACh EC20, 100% = ACh EC100 | activation, % at 3 µM | 360,000 tested, 0.3% active | AID 624038;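 active means activation above the run cutoff, the mean activation of all test compounds plus 3 SD, cut at about 18% in these data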
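Assay system – human M5 receptor in CHO-K1 cells · Read-out – % activation, ACh-normalized · Technique – Fluo-8 calcium fluorescence · Dosing – single-point, 3 µM nominal · Incubation – Fluo-8 loading 80 min at 37 °C plus 30 min room temperature · Repeats – singlicate, one well per test compound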
CHRM4 antagonist – antagonists of human muscarinic M4 receptor (CHRM4) | CHO-hM4 cells, ACh EC80, Fluo-8 calcium fluorescence | inhibition, % at 3 µM | 360,000 tested, 0.73% active | AID 624125;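 active means inhibition above its plate's cutoff, the mean inhibition of sample wells plus 3 SD, cut at about 27% in these data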
M4 PAM – CHRM4 positive allosteric modulation; P08173; CHO-K1 hM4/Gqi5, Fluo-8 calcium fluorescence, ACh EC20; 0% = ACh EC20, 100% = maximal ACh; activation, % at 3 µM; 360,000 tested, 0.4% active;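 active means activation above its plate's cutoff, the mean activation of sample wells plus 3 SD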
M5 ag – CHRM5 agonism in calcium assay; P08912; CHO-K1 hM5 cells, Fluo-8 calcium fluorescence; 0% DMSO wells, 100% maximal acetylcholine response; activation, % at 3 µM; 360,000 tested, 0.19% active;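 active means activation above the run's mean over test compounds plus 3 SD, cut at about 23% in these data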;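 further: signal is peak over basal fluorescence ratio across the kinetic read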
M4 ag – CHRM4 agonism in calcium assay | P08173 | CHO-K1 hM4/Gqi5, Fluo-8 calcium fluorescence; vehicle 0%, full acetylcholine response 100% | activation, % at 3 µM | 360,000 tested, 0.14% active;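 active means activation above the run mean over all test wells plus 3 SD, cut at about 32% in these data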;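 further: peak over basal fluorescence ratio per well then scaled between controls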
A number is an active result; - = inactive.

SMILES | CHRM5 antagonist | M5 PAM | CHRM4 antagonist | M4 PAM | M5 ag | M4 ag
O=C(c1cc(S(=O)(=O)N2CCOCC2)c(Cl)cc1Cl)N1CCN(S(=O)(=O)c2cccc(F)c2)CC1 | - | - | - | - | - | -
COc1ccc(F)cc1S(=O)(=O)n1nnc2ccccc21 | - | - | - | 22 | - | -
COc1ccc(/C=N/N=C2/NC(=O)C(CC(=O)O)S2)cc1OS(=O)(=O)c1ccccc1 (configuration not stated) | - | - | - | - | - | -
CCCCNC(=S)Nc1ccc(Cl)cc1 | - | - | - | - | - | -
Cc1ccc(-n2nc(C)cc2NC(=O)c2ccc(C)s2)cc1 | - | - | 46 | - | - | -
CC1CCCCN1C(=O)CSc1nc(N)nc(N)n1 (configuration not stated) | - | - | - | 26 | - | -
COc1ccccc1NS(=O)(=O)c1cccc(NC(=O)Nc2ccccc2)c1 | 59 | - | 61 | - | - | 35
Clc1ccc2nnc(Cl)n2n1 | - | - | - | 19 | - | -
COc1ccc(NC(=O)C2CCC(C)(C(=O)O)C2(C)C)cc1 (configuration not stated) | - | - | 28 | - | - | -
Cc1ccc(-n2nc3ccc(N)cc3n2)cc1C | - | 21 | - | 16 | - | -
COc1ccc(N2C(=O)CS(=O)C(c3ccccc3)C2=O)cc1 (configuration not stated) | - | - | - | - | - | -
C[C@@H]1CC=C[C@H]2[C@H]1C(=O)N(Cc1ccccc1)[C@H]2c1ccc2ccccc2c1Br | - | 22 | - | - | - | -
Cc1ccc(C)c(NC(=O)C(NCC(C)(C)N2CCOCC2)c2ccccc2)c1 (configuration not stated) | - | - | 75.5 | - | - | -
O=C(OCCCN1CCCC1)C1(c2ccccc2)CCCC1 | 39 | - | 63 | - | - | -
Cn1c(N)c(C(=O)NCc2ccccc2)sc1=S | - | - | - | 35.8 | - | -
O=C(NCCCN1CCOCC1)c1[nH]c(C(F)(F)F)nc1-c1ccccc1 | - | - | - | - | - | -
CCSc1ccc(-c2cccc([N+](=O)[O-])c2)nn1 | - | - | - | - | - | -
Cc1ccc(F)c(S(=O)(=O)NC(=O)C2(C)CCN2C(=O)COc2ccc(Cl)cc2)c1 (configuration not stated) | - | - | - | - | - | -
COc1cc(/C=C2\SC(=O)N(c3cccc(Cl)c3)C2=O)cc([N+](=O)[O-])c1O | - | - | - | 23.4 | - | -
CC(=O)N1CCN(C(=O)CCc2nc3ccccc3c(=O)[nH]2)CC1 | - | - | - | - | - | -
CCO[C@H]1OC(C(=O)NCc2nc3ccccc3[nH]2)=C[C@@H](C2CC2)[C@@H]1CCCO | - | - | - | 24 | - | -
CCCNc1nc(C)cc(-c2cc(-c3ccccc3)on2)n1 | - | - | - | - | - | -
CN(C)c1ccc(/C=C/c2ccc3ccccc3n2)cc1 | - | - | - | - | - | -
CCN(CC)CCOC(=O)C(c1ccccc1)c1ccccc1 | 98 | - | 54 | - | - | -
OC[C@@H]1CN(Cc2ccco2)C[C@H](n2cnc3c(NC4CCCC4)ncnc32)O1 | - | - | - | - | - | -
SMILES | CHRM5 antagonist | M5 PAM | CHRM4 antagonist | M4 PAM | M5 ag | M4 ag
Cn1ccc2c(-c3ccc(C(F)(F)F)cc3)cc3c(c21)C1CCC3C1 (configuration not stated) | - | - | - | - | - | -
Nc1[nH]ncc1-c1ccc(Cl)cc1 | - | - | - | 38 | - | -
O=C(COc1ccccc1)Nc1cccc(-c2nc3cc4ccccc4cc3[nH]2)c1 | - | - | 29.8 | - | - | -
CCCCN(C(=O)c1ccc(-c2ccc([N+](=O)[O-])cc2)o1)c1c(N)n(CCCC)c(=O)[nH]c1=O | - | - | - | - | - | -
CC1(C(=O)O)COC(c2ccc(Cl)cc2)OC1 (configuration not stated) | - | - | - | - | - | -
Cc1ccc(NC(=O)CS(=O)CC(=O)N(C(C)C(=O)NC2CCCCC2)C(C)(C)C)cc1 (configuration not stated) | 28 | - | - | - | - | -
Cc1cc(C)n(CC(=O)NNC(=O)CC(C)c2ccccc2)n1 (configuration not stated) | - | - | - | - | - | -
C=CCC[C@@H](Cc1ccc(F)cc1)C(=O)OC[C@H]1CCCN1C(=O)[C@@H](CC=C)CC(=O)N[C@H](CO)Cc1ccccc1 | - | - | 31 | - | - | -
O=C1CCC(c2ccccc2)(C2CCN(Cc3ccccc3)CC2)C(=O)N1 (configuration not stated) | 99 | - | 99 | - | - | -
CC1CC(OC(=O)C(O)c2ccccc2)CC(C)(C)N1C (configuration not stated) | 88 | - | 41 | - | - | -
CC(C)(C)c1ccc(Nc2n[nH]c3ccccc23)cc1 | - | - | - | 21.2 | - | -
C[C@H](NC(=O)COc1ccc(Cl)cc1)C(=O)N1CCC2(CC1)NCCc1[nH]cnc12 | - | - | - | - | - | -
COCCNC(=O)c1cc(S(=O)(=O)N(C)c2ccccc2OC)ccc1C | - | - | - | - | - | -
COc1ccc(-c2cn(CC[C@@H]3CC[C@H](NC(=O)Cc4ccccn4)[C@@H](CO)O3)nn2)cc1 | - | - | - | - | - | -
O=C(N/N=C/c1cn(-c2cccs2)nc1-c1ccccc1)c1ccccc1O | 28 | - | - | - | - | -
COc1cccc(Nc2nc(C(N)Cc3ccc(F)cc3)cs2)n1 (configuration not stated) | - | - | - | - | - | 35.1
CC1(C)N=C(SCC(=O)Nc2ccc(Cl)cc2Cl)C(c2ccccc2)=N1 | - | - | - | - | - | -
O=[N+]([O-])c1c(NCCCO)cc(Sc2nc3ccccc3s2)c2nonc12 | 32.1 | - | 74.9 | - | - | -
COc1cccc(-c2c(C(=O)N/N=C/c3cccs3)nnn2-c2nonc2N)c1 | - | - | - | - | 31 | -
c1ccc(C(c2ccccc2)c2noc(CN3CCN(CC4CC4)CC3)n2)cc1 | - | - | 31 | - | - | -
COc1cccc(C(=O)NC(=S)Nc2ccc(N3CCCC3)cc2)c1 | - | - | - | - | - | -
CC1=CC(C)(C)N(C(=O)CNC2CCCC2)c2cc(C)ccc21 | 37 | - | 49 | - | - | -
O=C(NC1CCN(S(=O)(=O)c2ccc(F)cc2)CC1)c1ccc(F)cc1 | - | - | - | - | - | -
Cc1ccc(NC(=S)N(CCCN2CCOCC2)Cc2cccs2)c(C)c1 | - | - | - | - | - | -
CC1CCN(c2c(NCC3CCC(C(=O)N4CCCCC4)CC3)c(=O)c2=O)CC1 (configuration not stated) | - | - | - | - | - | -
COc1ccc(C(C(=O)NCc2ccccc2)N(C(=O)c2snc(C(N)=O)c2N)C2CCCC2)cc1O (configuration not stated) | - | - | - | - | - | -
O=C(N/N=C/c1ccncc1)c1nc(-c2ccccc2)n2c1CCCCC2 | - | - | 29 | - | - | -
